Test results published in ChEMBL document CHEMBL4229533, “Design and synthesis of novel 6-hydroxy-4-methoxy-3-methylbenzofuran-7-carboxamide derivatives as potent Mnks inhibitors by fragment-based drug design” (Bioorg Med Chem, 2018).

Experiments:
[1] = molecular target: T1, MAP kinase-interacting serine/threonine-protein kinase 2 (Homo sapiens, UniProt Q9HBH9); assay: Inhibition of MNK2 (unknown origin) at 10 uM using S3 as substrate measured after 60 mins by HTRF assay relative to control
In short: (§1)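 HTRF Ser/Thr KinEASE format. Mnk1 or Mnk2 enzyme (0.99 ng) incubated with compound for 60 min at room temperature with 1 μM substrate S3, 392 μM ATP, 10 mM MgCl₂ and 1 mM DTT in KinEASE enzymatic buffer. Stopped with SA-XL665 and STK antibody detection reagents; 615/665 nm signal ratio read. Single-concentration values are duplicate means; IC50 taken from inhibition curves.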
Target sequence in this assay (Q9HBH9 whole entry, looked up): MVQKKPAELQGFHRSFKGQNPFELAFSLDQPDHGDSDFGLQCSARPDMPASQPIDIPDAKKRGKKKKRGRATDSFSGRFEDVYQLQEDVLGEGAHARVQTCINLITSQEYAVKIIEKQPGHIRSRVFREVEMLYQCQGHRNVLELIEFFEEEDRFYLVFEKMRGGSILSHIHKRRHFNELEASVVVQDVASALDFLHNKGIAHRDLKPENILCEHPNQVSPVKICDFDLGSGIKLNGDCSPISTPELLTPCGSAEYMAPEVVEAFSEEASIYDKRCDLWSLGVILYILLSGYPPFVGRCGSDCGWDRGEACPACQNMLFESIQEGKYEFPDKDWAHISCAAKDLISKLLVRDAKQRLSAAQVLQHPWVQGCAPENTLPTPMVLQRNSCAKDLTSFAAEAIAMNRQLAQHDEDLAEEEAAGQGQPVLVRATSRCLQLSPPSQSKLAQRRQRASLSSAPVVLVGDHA

[2] = molecular target: T1, MAP kinase-interacting serine/threonine-protein kinase 2; assay: Inhibition of MNK2 (unknown origin) at 1 uM using S3 as substrate measured after 60 mins by HTRF assay relative to control; in short: as §1
Target sequence in this assay (Q9HBH9 whole entry, looked up): as above

[3] = system: MOLM-13; assay: Antiproliferative activity against human MOLM13 cells after 96 hrs by MTT assay; type: functional, cell-based; settings: MOLM-13, 96 h
In short: (§2)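 Cells seeded at 2,000 per well and grown 24 h at 37 °C in 5% CO₂. Compound added over a concentration range in triplicate wells, then incubated 96 h. MTT (2 mg/mL) added for 4 h, formazan taken up in DMSO, absorbance read at 570 nm. Inhibition calculated against untreated control. IC50 is the concentration giving half inhibition; mean of three independent experiments.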

[4] = molecular target: MAP kinase-interacting serine/threonine-protein kinase 1 (Homo sapiens) (UniProt Q9BUB5); assay: Inhibition of MNK1 (unknown origin) at 10 uM using S3 as substrate measured after 60 mins by HTRF assay relative to control; in short: as §1
Sequence of MAP kinase-interacting serine/threonine-protein kinase 1 (Homo sapiens) (Q9BUB5 whole entry, looked up): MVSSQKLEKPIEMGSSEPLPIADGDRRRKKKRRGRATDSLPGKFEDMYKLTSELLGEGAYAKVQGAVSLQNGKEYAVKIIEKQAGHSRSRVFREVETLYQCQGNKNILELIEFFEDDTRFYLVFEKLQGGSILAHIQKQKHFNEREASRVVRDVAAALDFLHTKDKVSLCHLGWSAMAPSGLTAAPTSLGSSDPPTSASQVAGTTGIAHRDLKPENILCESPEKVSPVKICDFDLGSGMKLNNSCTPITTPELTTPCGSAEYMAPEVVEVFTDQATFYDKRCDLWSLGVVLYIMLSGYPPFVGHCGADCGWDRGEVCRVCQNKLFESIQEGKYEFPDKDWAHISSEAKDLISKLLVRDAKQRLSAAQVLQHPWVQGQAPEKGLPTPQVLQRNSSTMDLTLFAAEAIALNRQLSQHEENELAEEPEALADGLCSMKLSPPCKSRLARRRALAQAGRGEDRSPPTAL

[5] = molecular target: MAP kinase-interacting serine/threonine-protein kinase 1 (Homo sapiens) (UniProt Q9BUB5); assay: Inhibition of MNK1 (unknown origin) at 1 uM using S3 as substrate measured after 60 mins by HTRF assay relative to control; in short: as §1
[6] = molecular target: MAP kinase-interacting serine/threonine-protein kinase 1 (Homo sapiens) (UniProt Q9BUB5); assay: Inhibition of MNK1 (unknown origin) at 0.1 uM using S3 as substrate measured after 60 mins by HTRF assay relative to control; in short: as §1
[7] = molecular target: T1, MAP kinase-interacting serine/threonine-protein kinase 2; assay: Inhibition of MNK2 (unknown origin) using S3 as substrate measured after 60 mins by HTRF assay
Target sequence in this assay (Q9HBH9 whole entry): as the sequence (Q9HBH9 whole entry, looked up) above

[8] = system: THP-1; assay: Antiproliferative activity against human THP1 cells after 96 hrs by MTT assay; type: functional, cell-based; settings: THP-1, 96 h; in short: as §2
[9] = system: HCT-116; assay: Antiproliferative activity against human HCT116 cells after 96 hrs by MTT assay; type: functional, cell-based; settings: HCT-116, 96 h; in short: as §2
[10] = molecular target: MAP kinase-interacting serine/threonine-protein kinase 1/2 (Homo sapiens) (UniProt Q9HBH9+Q9BUB5); assay: Inhibition of MNK1/MNK2 in human HCT116 cells assessed as reduction in eIF4E phosphorylation at Ser209 residue after 24 hrs by Western blot analysis; type: cell-based
In short: (§3)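 HCT-116 cells exposed to compound at several concentrations in 0.5% DMSO, or DMSO alone, for 24 h. Cells were rinsed in ice-cold PBS and lysed in RIPA buffer (pH 8.0), 50 µg protein loaded. Run on 8% or 12% SDS-PAGE, transferred to nitrocellulose and checked for loading by Ponceau S. Blocked in 5% milk, probed overnight at 4°C for eIF4E, p-eIF4E and GAPDH, detected by ECL.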

[11] = system: HCT-116; assay: Effect on eIF4E levels in human HCT116 cells at 1 to 4 times IC50 after 24 hrs by Western blot analysis; type: ADME, cell-based; settings: hct-116, 24 h; in short: as §3

Structure (SMILES)	inhibition [1] [%]	inhibition [2] [%]	further results
COc1cc(O)c(C(N)=O)c2oc(C(=O)N3CCN(c4ccccc4)CC3)c(C)c12	15	8	–
COc1cc(O)c(C(N)=O)c2oc(C(=O)NC3CCN(Cc4cccc(C(F)(F)F)c4)CC3)c(C)c12	90	85	IC50 [3]: 3.15 µM; inhibition [4]: 59%; inhibition [5]: 41%; inhibition [6]: 20%; IC50 [7]: 0.273 µM; IC50 [8]: 6.3 µM; IC50 [9]: 2.77 µM; inhibition [10]: Dose-dependent effect; Activity [11]: Non-Toxic
COc1cc(O)c(C(N)=O)c2oc(C(=O)NC3CCN(Cc4ccc(C)cc4)CC3)c(C)c12	40	27	–
COc1cc(O)c(C(N)=O)c2oc(C(=O)N3CCN(c4ccc(F)cc4)CC3)c(C)c12	10	5	–
COc1cc(O)c(C(N)=O)c2oc(C(=O)NC3CCN(Cc4cccc(Cl)c4Cl)CC3)c(C)c12	21	18	–
COc1ccc2c(C)c(C(=O)NC3CCN(Cc4cccc(C(F)(F)F)c4)CC3)oc2c1	27	0	–
COc1cc(O)c(C(N)=O)c2oc(C(=O)Nc3ccc(F)c(C(F)(F)F)c3)c(C)c12	35	18	–
COc1cc(O)c(C(N)=O)c2oc(C(=O)NC3CCN(Cc4c(Cl)cccc4Cl)CC3)c(C)c12	27	1	–
COc1cc(O)c(C(N)=O)c2oc(C(=O)NCc3cccc(F)c3)c(C)c12	23	11	–
COc1cc(O)c(C(N)=O)c2oc(C(=O)NC3CCCCC3)c(C)c12	28	20	–
COc1cc(O)c(C(N)=O)c2oc(C(=O)NC3CCN(Cc4ccncc4)CC3)c(C)c12	32	15	–
COc1cc(O)c(C(N)=O)c2oc(C(=O)Nc3ccc(C)c(C(F)(F)F)c3)c(C)c12	57	75	inhibition [4]: 23%; inhibition [5]: 23%; inhibition [6]: 12%; IC50 [7]: 3.55 µM; IC50 [8]: > 50 µM
COc1cc(O)c(C(N)=O)c2oc(C(=O)NC3CCN(Cc4ccc(C(F)(F)F)cc4)CC3)c(C)c12	43	24	–
Cc1c(C(=O)NC2CCN(Cc3cccc(C(F)(F)F)c3)CC2)oc2cc(O)ccc12	28	0	–
COc1cc(O)c(C(N)=O)c2oc(C(=O)NCCN(C)C)c(C)c12	24	19	–
COc1cc(O)c(C(N)=O)c2oc(C(=O)NC3CCCC3)c(C)c12	22	6	–
COc1cc(O)c(C(N)=O)c2oc(C(=O)N3CCCCC3)c(C)c12	23	19	–
COc1cc(O)c(C(N)=O)c2oc(C(=O)NCC3CCN(Cc4cccc(C(F)(F)F)c4)CC3)c(C)c12	49	23	–
COc1cc(O)c(C(N)=O)c2oc(C(=O)N3CCN(c4cccc(C(F)(F)F)c4)CC3)c(C)c12	61	28	–
COc1cc(O)c(C(N)=O)c2oc(C(=O)NC3CCN(Cc4ccccc4F)CC3)c(C)c12	31	29	–
COc1cc(O)c(C(N)=O)c2oc(C(=O)NC3CCN(Cc4ccc(F)cc4)CC3)c(C)c12	15	8	–

Structure (SMILES)	inhibition [1] [%]	inhibition [2] [%]	further results
COc1cc(O)c(C(N)=O)c2oc(C(=O)NCc3ccccc3)c(C)c12	28	24	–
COc1cc(O)c(C(N)=O)c2oc(C(=O)NCC3CCN(Cc4ccc(Cl)c(Cl)c4)CC3)c(C)c12	38	21	–
COc1cc(O)c(C(N)=O)c2oc(C(=O)N(C)Cc3ccccc3)c(C)c12	0	0	–
COc1cc(O)c(C(N)=O)c2oc(C(=O)NC3CCN(C(=O)c4ccc(C(F)(F)F)cc4)CC3)c(C)c12	29	26	–
COc1cc(O)c(C(N)=O)c2oc(C(=O)NCC3CCN(C(=O)c4ccc(F)cc4)CC3)c(C)c12	23	16	–
COc1cc(O)c(C(N)=O)c2oc(C(=O)NC3CCN(Cc4ccc(Cl)cc4Cl)CC3)c(C)c12	0	0	–
CCN1CCN(C(=O)c2oc3c(C(N)=O)c(O)cc(OC)c3c2C)CC1	79	36	IC50 [3]: 13.5 µM; inhibition [4]: 30%; inhibition [5]: 7%; inhibition [6]: 3%; IC50 [7]: 1.16 µM; IC50 [8]: 18.8 µM; IC50 [9]: 15.7 µM
COc1cc(OC)c2c(C)c(C(=O)NC3CCN(Cc4cccc(C(F)(F)F)c4)CC3)oc2c1C(N)=O	29	2	–
COc1cc(O)c(C(N)=O)c2oc(C(=O)NC3CCN(Cc4ccc(Cl)cc4)CC3)c(C)c12	45	29	–
COc1cc(O)c(C(N)=O)c2oc(C(=O)Nc3ccccc3)c(C)c12	0	0	–
COc1cc(OC)c2c(C)c(C(=O)NC3CCN(Cc4cccc(C(F)(F)F)c4)CC3)oc2c1	35	6	–
Nc1ncnc2[nH]nc(Nc3ccc(F)cc3)c12	–	–	IC50 [3]: 8.24 µM; IC50 [8]: 11.7 µM; IC50 [9]: 10.2 µM
COc1cc(O)c(C(N)=O)c2occ(C)c12	77	43	IC50 [3]: 24.8 µM; inhibition [4]: 39%; inhibition [5]: 49%; inhibition [6]: 34%; IC50 [7]: 0.749 µM; IC50 [8]: 32.4 µM; IC50 [9]: 26.1 µM
COc1cc(O)c(C(N)=O)c2oc(C(=O)N3CCOCC3)c(C)c12	24	12	–
COc1cc(O)c(C(N)=O)c2oc(C(=O)N(C)C)c(C)c12	45	24	–
COc1cc(O)c(C(N)=O)c2oc(C(=O)NCC3CCN(Cc4ccc(F)cc4)CC3)c(C)c12	41	32	–
CCOC(=O)c1oc2c(C(N)=O)c(O)cc(OC)c2c1C	41	21	–
CNC(=O)c1oc2c(C(N)=O)c(O)cc(OC)c2c1C	73	66	inhibition [4]: 39%; inhibition [5]: 26%; inhibition [6]: 11%; IC50 [7]: 1.45 µM; IC50 [8]: > 50 µM
COc1cc(O)c(C(N)=O)c2oc(C(=O)NC3CCN(Cc4cc(Cl)ncn4)CC3)c(C)c12	11	0	–
Cc1c(C(=O)NC2CCN(Cc3cccc(C(F)(F)F)c3)CC2)oc2c(C(N)=O)c(O)cc(O)c12	34	1	–
